Molecules are shown by their SMILES. Calls of active or inactive are those of the source. No cut-off for these calls is given here.

In series [1] the test system is Mus musculus. Briefly: Protective effect against adenine-induced chronic renal failure in ig dosed Kunming mouse assessed as decrease in nephridial IL-1beta levels administered as qd for 4 successive weeks with haikunshenxi capsule. In kind it is functional, organism-based. The method in brief:
(§1)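 CRF model made by chronic dietary adenine in male Kunming mice (20 ± 5 g); oral dosing at 100 or 200 mg kg–1, alone or with Haikunshenxi capsule; ten mice per group. Kidney tissue TNF-α, IL-1β and IL-6 measured as pg per mg protein, and iNOS activity as U mg–1 protein.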

The test system of series [2] is Mus musculus. Briefly: Protective effect against adenine-induced chronic renal failure in Kunming mouse assessed as kidney index at 100 mg/kg, ig qd administered for 4 successive weeks with haikunshenxi capsule measured 24 hrs post last dose (reference value: 1.94 +/- 0.03 mg/g). In kind it is functional. The gist of the method: (§2)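 Male Kunming mice (20 ± 5 g) were housed on a 12 h light/dark cycle at 18–20 °C. Chronic renal failure was induced by long-term dietary adenine. The melanin was given orally at 100 or 200 mg kg–1, alone or with Haikunshenxi capsule as positive drug, with ten mice per group. Weight growth rate (%) and kidney index (mg g–1) were recorded.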

Series [3] concerns Mus musculus. Briefly: Protective effect against adenine-induced chronic renal failure in Kunming mouse assessed as nephridial iNOS levels at 200 mg/kg, ig qd administered for 4 successive weeks (reference value: 1.98 +/- 0.12 U/mg). Format: functional.
Series [4] has as its system Mus musculus. Description: Protective effect against adenine-induced chronic renal failure in Kunming mouse assessed as reduction in renal tubular atrophy at 200 mg/kg, ig qd administered for 4 successive weeks by haematoxylin and eosin dye-based optical microscopic method. Format: functional, organism-based. The method in brief:
(§3)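 Kidneys were taken from male Kunming mice given an adenine diet plus oral melanin (100 or 200 mg kg–1), with or without Haikunshenxi capsule, ten per group. Histological sections were examined at 400× for glomeruli, tubules, adenine crystals, tubular atrophy and interstitial fibrosis.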

Series [5] in a line: Cytotoxicity against human HepG2 cells assessed as cell viability at 1 to 300 ug/ml after 24 hrs by MTT assay relative to control. The following applies: read-out: Activity. Format: cell-based. The method in brief:
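HepG2 cells exposed to the melanin were read by MTT absorbance. Viability (% of control) is calculated as treated-well absorbance ×100 / control-well absorbance.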
In general terms: Tetrazolium dyes change colour on reduction, which living cells bring about.

Series [6] deals with Mus musculus. Description: Protective effect against adenine-induced chronic renal failure in Kunming mouse assessed as nephridial IL-6 levels at 200 mg/kg, ig qd administered for 4 successive weeks with haikunshenxi capsule (reference value: 20.85 +/- 0.11 pg/ml). In kind it is functional.
Series [7] concerns Mus musculus. Briefly: Protective effect against adenine-induced chronic renal failure in ig dosed Kunming mouse assessed as increase in nephridial CAT levels administered as qd for 4 successive weeks by visible spectrometry method. Format: functional, organism-based. The method in brief:
(§4)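 Male Kunming mice (20 ± 5 g) given dietary adenine to induce CRF, then dosed orally at 100 or 200 mg kg–1, with or without Haikunshenxi capsule; n = 10 per group. Kidney homogenate assayed for SOD and CAT (U mg–1 protein), GSH-Px (U L–1), GSH (mg g–1 protein) and MDA (nmol mL–1).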

The test system of series [8] is Mus musculus. Briefly: Protective effect against adenine-induced chronic renal failure in Kunming mouse assessed as nephridial CAT levels at 200 mg/kg, ig qd administered for 4 successive weeks with haikunshenxi capsule by visible spectrometry method (reference value: 44.13 +/- 1.25 U/mg). In kind it is functional.
The test system of series [9] is Mus musculus. Briefly: Protective effect against adenine-induced chronic renal failure in Kunming mouse assessed as nephridial GSH-PX levels at 100 mg/kg, ig qd administered for 4 successive weeks with haikunshenxi capsule by colorimetric method (reference value: 688.45 +/- 12.67 U/L). In kind it is functional.
Series [10] has as its system Mus musculus. Briefly: Protective effect against adenine-induced chronic renal failure in ig dosed Kunming mouse assessed as increase in nephridial GSH-PX levels administered as qd for 4 successive weeks with haikunshenxi capsule by colorimetric method. In kind it is functional, organism-based. The gist of the method: as §4
The subject of series [11] is Mus musculus. Briefly: Protective effect against adenine-induced chronic renal failure in ig dosed Kunming mouse assessed as decrease in nephridial iNOS levels administered as qd for 4 successive weeks. In kind it is functional, organism-based. The gist of the method:
as §1

The subject of series [12] is Mus musculus. Briefly: Protective effect against adenine-induced chronic renal failure in Kunming mouse assessed as weight growth rate at 100 mg/kg, ig qd administered for 4 successive weeks with haikunshenxi capsule measured 24 hrs post last dose (reference value: 32.42 +/- 1.43%). Format: functional. The gist of the method: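 Male Kunming mice (20 ± 5 g) kept on a 12 h light/dark cycle at 18–20 °C on a standard diet. CRF induced by chronic dietary adenine. Test material given orally at 100 or 200 mg kg–1, alone or with Haikunshenxi capsule, alongside normal, model and capsule-only groups; ten mice per group. Weight growth rate recorded in %, kidney index in mg g–1.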

Series [13] relates to Mus musculus. Briefly: Protective effect against adenine-induced chronic renal failure in Kunming mouse assessed as appearance of complete glomeruli in kidney at 100 mg/kg, ig qd administered for 4 successive weeks by haematoxylin and eosin dye-based optical microscopic method. Format: functional, organism-based. The gist of the method:
as §3

The subject of series [14] is Mus musculus. Description: Protective effect against adenine-induced chronic renal failure in ig dosed Kunming mouse assessed as reduction in kidney index administered as qd for 4 successive weeks measured 24 hrs post last dose.
The subject of series [15] is Mus musculus. Description: Protective effect against adenine-induced chronic renal failure in Kunming mouse assessed as nephridial MDA levels at 200 mg/kg, ig qd administered for 4 successive weeks with haikunshenxi capsule by thiobarbituric acid method (reference value: 5.05 +/- 0.15 nmol/ml). Format: functional.
Series [16] concerns Mus musculus. Description: Protective effect against adenine-induced chronic renal failure in Kunming mouse assessed as reduction in number of adenine crystals in kidney at 200 mg/kg, ig qd administered for 4 successive weeks by haematoxylin and eosin dye-based optical microscopic method. Format: functional, organism-based. The gist of the method: as §3
The subject of series [17] is Mus musculus. Briefly: Protective effect against adenine-induced chronic renal failure in Kunming mouse assessed as nephridial SOD levels at 200 mg/kg, ig qd administered for 4 successive weeks with haikunshenxi capsule by hydroxylamine method (reference value: 30.45 +/- 1.12 U/mg). In kind it is functional.
Series [18] concerns Mus musculus. Briefly: Protective effect against adenine-induced chronic renal failure in Kunming mouse assessed as kidney index at 100 mg/kg, ig qd administered for 4 successive weeks measured 24 hrs post last dose (reference value: 1.94 +/- 0.03 mg/g). In kind it is functional. The gist of the method: as §2
For series [19], the system named is Mus musculus. Description: Protective effect against adenine-induced chronic renal failure in Kunming mouse assessed as nephridial TNF-alpha levels at 100 mg/kg, ig qd administered for 4 successive weeks (reference value: 250.15 +/- 8.10 pg/ml). In kind it is functional.
Series [20] relates to Mus musculus. Description: Protective effect against adenine-induced chronic renal failure in ig dosed Kunming mouse assessed as decrease in nephridial IL-6 levels administered as qd for 4 successive weeks with haikunshenxi capsule. Format: functional, organism-based. The gist of the method:
as §1

Series [21] deals with Mus musculus. Description: Protective effect against adenine-induced chronic renal failure in Kunming mouse assessed as nephridial IL-1beta levels at 100 mg/kg, ig qd administered for 4 successive weeks with haikunshenxi capsule (reference value: 18.34 +/- 0.25 pg/ml). Format: functional.
Series [22] relates to Mus musculus. Description: Protective effect against adenine-induced chronic renal failure in ig dosed Kunming mouse assessed as decrease in nephridial MDA levels administered as qd for 4 successive weeks by thiobarbituric acid method. Format: functional, organism-based. The gist of the method:
as §4

In series [23] the test system is Mus musculus. Briefly: Protective effect against adenine-induced chronic renal failure in Kunming mouse assessed as nephridial SOD levels at 100 mg/kg, ig qd administered for 4 successive weeks by hydroxylamine method (reference value: 30.45 +/- 1.12 U/mg). Format: functional.

Turning to `Cc1c(=O)c(=O)c2c3c[nH]c4c(C)c(=O)c(=O)c(c5c[nH]c1c52)c43`, the Activity result in the series with Mus musculus [1] was “Dose-dependent effect”; in the series with Mus musculus [2] it was 1.18 mg/g; in the series on Mus musculus [3], 1.64 U/mg; with Mus musculus [6], 10.74 pg/mL; in the series with Mus musculus [7], “Dose-dependent effect”; in the series on Mus musculus [8] it was 76.47 U/mg. In addition, the Activity in the series on Mus musculus [9] was 850.44 U/L; with Mus musculus [10], “Dose-dependent effect”; in the series with Mus musculus [11], “Dose-dependent effect”; in the series with Mus musculus [12], 54.34%; in the series on Mus musculus [14], “Dose-dependent effect”; in the series with Mus musculus [15], 2.88 nmol/mL. Moreover, the Activity in the series on Mus musculus [17] is 48.58 U/mg; with Mus musculus [18], 1.72 mg/g; in the series with Mus musculus [19] it was 218.12 pg/mL; in the series on Mus musculus [20] it was “Dose-dependent effect”; in the series on Mus musculus [21], 14.51 pg/mL; with Mus musculus [22] it was “Dose-dependent effect”. The Activity with Mus musculus [23] amounted to 32.32 U/mg. The outcome in the series with Mus musculus [4], in the series with Mus musculus [13] and with Mus musculus [16] was Active. Besides, in series [5], the viability at 24 h stood at 100%.

Source of the values: ChEMBL document CHEMBL4257441, “Protection effect of intracellular melanin from Lachnum YM156 and Haikunshenxi capsule combination on adenine-induced chronic renal failure in mice” (Medchemcomm, 2017).
